Experimental findings from ChEMBL document CHEMBL1148681, “Synthesis and evaluation of (2-phenethyl-2H-1,2,3-triazol-4-yl)(phenyl)methanones as Kv1.5 channel blockers for the treatment of atrial fibrillation” (Bioorg Med Chem Lett, 2006) are described below.

The target in data set [1] is T1, Potassium voltage-gated channel subfamily A member 5 (Homo sapiens, UniProt P22460). Put plainly: Blockade of Kv1.5 channel expressed in LTK cells by patch clamp method. It counts as functional, cell-based. In outline:
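Dexamethasone-induced (24 h) Ltk- cells expressing Kv1.5 were recorded by series-resistance-compensated whole-cell patch clamp, with 1 s steps from −70 to +60 mV at 0.2 Hz (pH 7.2 pipette, pH 7.4 bath). After control currents stabilized, inhibitor was perfused at rising concentrations, each to maximal block. IC50 was obtained by nonlinear regression.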
A general note: Patch clamp records ionic current or voltage across a cell membrane.

Data set [2] deals with T1, Potassium voltage-gated channel subfamily A member 5. Put plainly: Blockade of Kv1.5 channel expressed in LTK cells at 1 uM by patch clamp method. Format: functional, cell-based. In outline:
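Whole-cell patch clamp on Ltk- cells overexpressing Kv1.5, cultured 24–72 h and induced with dexamethasone for 24 h. Pipette solution was KCl/K2ATP/K4BAPTA/MgCl2/Hepes at pH 7.2; bath was NaCl/KCl/CaCl2/MgCl2/Hepes/glucose at pH 7.4. Cells were held at −70 mV and stepped to +60 mV for 1 s at 0.2 Hz. Current at pulse end was compared to control at 1 uM inhibitor.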

Data set [3] has as its target Voltage-gated inwardly rectifying potassium channel KCNH2 (Homo sapiens, UniProt Q12809). Put plainly: Inhibition of hERG. It counts as toxicity.
The target of data set [4] is Potassium voltage-gated channel subfamily A member 3 (Homo sapiens) (UniProt P22001). Put plainly: Inhibition of Kv1.3 channel.
Sequence of Potassium voltage-gated channel subfamily A member 3 (Homo sapiens) (P22001 whole entry): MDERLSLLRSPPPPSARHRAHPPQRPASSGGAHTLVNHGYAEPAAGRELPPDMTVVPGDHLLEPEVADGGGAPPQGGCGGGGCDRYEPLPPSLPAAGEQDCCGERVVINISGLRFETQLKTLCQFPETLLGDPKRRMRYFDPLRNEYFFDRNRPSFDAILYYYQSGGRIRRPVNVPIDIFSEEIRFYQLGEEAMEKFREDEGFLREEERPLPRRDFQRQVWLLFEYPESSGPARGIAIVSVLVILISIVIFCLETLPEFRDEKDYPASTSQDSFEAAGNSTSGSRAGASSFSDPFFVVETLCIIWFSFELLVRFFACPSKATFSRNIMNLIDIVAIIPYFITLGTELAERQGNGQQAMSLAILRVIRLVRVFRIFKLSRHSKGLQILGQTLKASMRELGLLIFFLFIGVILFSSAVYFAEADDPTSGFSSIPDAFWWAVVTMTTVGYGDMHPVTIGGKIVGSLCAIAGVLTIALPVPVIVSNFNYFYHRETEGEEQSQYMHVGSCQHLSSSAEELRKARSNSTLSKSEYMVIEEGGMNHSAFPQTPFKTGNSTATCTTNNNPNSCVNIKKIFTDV
For data set [5], the target named is Voltage-gated L-type calcium channel (Homo sapiens, UniProt Q13936+Q13698+Q01668+O60840). Put plainly: Inhibition of L type calcium channel. It counts as protein assay.
The subject of data set [6] is Sus scrofa. Put plainly: Increase in atrial effective refractory period in pig at 30 mg/kg after 15 mins. It counts as functional, Cardiac atrium.
Data set [7] relates to Sus scrofa. Put plainly: Effect on ventricular effective refractory period in pig at 30 mg/kg after 15 mins. It counts as functional, organism-based. On the set-up: dose 30 mg/kg. The conditions noted are these: Cardiac ventricle.

Molecules are shown by their SMILES. Calls of active or inactive are those of the source. The calls are words filed in the database; no cut-off is given here.

T1 sequence (P22460 whole entry, the tested form may be a part): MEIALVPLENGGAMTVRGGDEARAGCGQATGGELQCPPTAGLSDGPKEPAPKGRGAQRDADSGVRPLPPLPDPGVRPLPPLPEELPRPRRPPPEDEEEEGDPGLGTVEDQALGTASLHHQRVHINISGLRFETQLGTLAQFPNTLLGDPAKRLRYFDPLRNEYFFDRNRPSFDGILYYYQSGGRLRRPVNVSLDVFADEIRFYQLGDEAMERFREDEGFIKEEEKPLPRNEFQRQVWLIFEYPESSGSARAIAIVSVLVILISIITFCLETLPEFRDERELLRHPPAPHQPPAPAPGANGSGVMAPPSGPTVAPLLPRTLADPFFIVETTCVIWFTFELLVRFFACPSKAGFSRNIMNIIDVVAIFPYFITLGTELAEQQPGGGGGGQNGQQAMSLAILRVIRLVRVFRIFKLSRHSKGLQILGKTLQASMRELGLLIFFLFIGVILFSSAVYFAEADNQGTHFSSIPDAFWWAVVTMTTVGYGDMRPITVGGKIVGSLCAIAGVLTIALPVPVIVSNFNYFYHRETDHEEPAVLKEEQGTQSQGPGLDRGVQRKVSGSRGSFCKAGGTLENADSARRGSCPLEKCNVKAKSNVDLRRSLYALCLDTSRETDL
Sequence of Voltage-gated inwardly rectifying potassium channel KCNH2 (Q12809 whole entry): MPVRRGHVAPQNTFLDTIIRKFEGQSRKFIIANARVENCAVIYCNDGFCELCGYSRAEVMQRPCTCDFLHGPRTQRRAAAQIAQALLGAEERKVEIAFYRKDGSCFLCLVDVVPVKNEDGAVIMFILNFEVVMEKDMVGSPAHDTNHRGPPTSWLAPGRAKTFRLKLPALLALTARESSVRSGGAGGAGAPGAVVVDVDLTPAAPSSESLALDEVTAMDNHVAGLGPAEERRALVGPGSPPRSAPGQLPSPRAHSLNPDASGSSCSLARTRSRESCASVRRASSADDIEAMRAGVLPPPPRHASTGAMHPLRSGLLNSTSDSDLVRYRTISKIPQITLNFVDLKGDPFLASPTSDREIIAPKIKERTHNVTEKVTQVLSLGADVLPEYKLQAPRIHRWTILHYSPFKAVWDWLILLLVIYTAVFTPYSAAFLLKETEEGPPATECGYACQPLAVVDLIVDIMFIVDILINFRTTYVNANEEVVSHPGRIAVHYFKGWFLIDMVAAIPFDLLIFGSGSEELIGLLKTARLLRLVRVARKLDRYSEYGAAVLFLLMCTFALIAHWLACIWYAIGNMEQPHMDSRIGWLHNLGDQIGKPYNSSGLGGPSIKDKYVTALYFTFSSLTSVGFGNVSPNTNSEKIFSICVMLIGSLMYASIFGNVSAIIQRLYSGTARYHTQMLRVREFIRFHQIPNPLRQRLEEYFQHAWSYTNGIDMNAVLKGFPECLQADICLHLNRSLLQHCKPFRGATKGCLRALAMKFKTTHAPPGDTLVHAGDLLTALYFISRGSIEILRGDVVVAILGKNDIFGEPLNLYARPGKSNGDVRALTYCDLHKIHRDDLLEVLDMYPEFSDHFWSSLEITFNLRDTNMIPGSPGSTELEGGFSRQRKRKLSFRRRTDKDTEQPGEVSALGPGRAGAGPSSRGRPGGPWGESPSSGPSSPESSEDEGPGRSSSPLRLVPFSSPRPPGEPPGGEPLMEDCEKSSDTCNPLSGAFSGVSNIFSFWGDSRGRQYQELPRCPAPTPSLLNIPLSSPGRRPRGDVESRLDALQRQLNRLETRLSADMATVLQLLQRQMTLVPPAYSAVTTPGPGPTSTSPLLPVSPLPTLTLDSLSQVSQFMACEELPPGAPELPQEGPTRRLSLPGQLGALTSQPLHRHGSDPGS

With `COc1ccc(CCN2C(=O)CSC2c2ccc(C)c(C)c2)cc1` (configuration not stated), in data set [1], the IC50 (usually the concentration that inhibits the measured activity by half) was 0.137 µM. As for `COc1ccc(CCn2ncc(C(=O)c3ccc(N(C)C)cc3OC)n2)cc1`, in data set [2], the Activity was found to be 0%.

`CCc1ccc(C(=O)c2cnn(CCc3ccc(OC)cc3)n2)cc1`: the Activity in data set [2] was 86%. As to `COc1ccc(CCn2ncc(C(=O)c3ccc(C)c(C)c3)n2)cc1`, it took 0.294 µM to reach half-maximal inhibition in data set [1] (IC50). The Activity is 90% in data set [2]; greater than 50 µM in data set [3]; 10.1 µM in data set [4]; 26 µM in data set [5]; 12% with Sus scrofa [6]. Also, the result in the data set with Sus scrofa [7] was inactive.

In turn, `COc1ccc(CCn2ncc(C(=O)c3ccc(Cl)c(Cl)c3)n2)cc1` returned an Activity in data set [2] of 88%. With `COc1ccc(CCn2ncc(C(=O)c3ccc(OC)cc3)n2)cc1`, in data set [2], the Activity is 84%. As to `COc1ccc(CCn2cc(C(=O)c3ccc(C)c(C)c3)nn2)cc1`, in data set [1], the result was inactive. Take `COc1ccc(CCn2ncc(C(=O)c3ccc(N(C)C)cc3)n2)cc1`: the Activity in data set [2] came out at 99%. In data set [2], `COc1ccc(CCn2ncc(C(=O)c3ccc(C(C)C)cc3)n2)cc1` had an Activity of 97%. Regarding `COc1ccc(CCn2ncc(C(=O)c3ccc(Cl)cc3)n2)cc1`, the Activity in data set [2] amounted to 85%. In data set [2], `COc1ccc(CCn2ncc(C(=O)c3ccccc3Cl)n2)cc1` had an Activity of 22%.
